Assay results as given in ChEMBL document CHEMBL1142180, “First characterization of fluoroquinolone resistance in Streptococcus suis” (2007).
Values after ≈ are worked out from the molar mass of the structure shown.

Experiments:
Type in all cases: functional
Streptococcus suis [1] = experiment: Antibacterial activity against Streptococcus suis BB1008 isolate after 24 hrs
In short: (§1)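 Broth microdilution MIC assay against S. suis collection strain or Spanish/South American swine clinical isolates, incubated at 37°C for 24 h; MIC reported in μg/ml.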

Streptococcus suis [2] = experiment: Antibacterial activity against Streptococcus suis BB1004 isolate after 24 hrs; in short: as §1
Streptococcus suis [3] = experiment: Antibacterial activity against Streptococcus suis BB1010 isolate after 24 hrs; in short: as §1
Streptococcus suis [4] = experiment: Antibacterial activity against Streptococcus suis BB1013 isolate after 24 hrs; in short: as §1
Streptococcus suis [5] = experiment: Antibacterial activity against Streptococcus suis BB1003 isolate after 24 hrs; in short: as §1
Streptococcus suis [6] = experiment: Antibacterial activity against Streptococcus suis BB1016 isolate after 24 hrs; in short: as §1
Streptococcus suis [7] = experiment: Antibacterial activity against Streptococcus suis BB1016 isolate in presence of 10 ug/ml reserpine after 24 hrs
In short: (§2)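 Clinical swine S. suis isolates; MIC by microdilution, 37°C for 24 h, ciprofloxacin tested with reserpine added; MIC reported in μg/ml.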

Streptococcus suis [8] = experiment: Antibacterial activity against Streptococcus suis BB1012 isolate in presence of 10 ug/ml reserpine after 24 hrs; in short: as §2
Streptococcus suis [9] = experiment: Antibacterial activity against Streptococcus suis BB1008 isolate in presence of 10 ug/ml reserpine after 24 hrs; in short: as §1
Streptococcus suis [10] = experiment: Antibacterial activity against Streptococcus suis BB1002 isolate after 24 hrs; in short: as §1
Streptococcus suis [11] = experiment: Antibacterial activity against Streptococcus suis BB1017 isolate in presence of 10 ug/ml reserpine after 24 hrs; in short: as §2
Streptococcus suis [12] = experiment: Antibacterial activity against Streptococcus suis BB1005 isolate after 24 hrs; in short: as §1
Streptococcus suis [13] = experiment: Antibacterial activity against Streptococcus suis BB1015 isolate in presence of 10 ug/ml reserpine after 24 hrs; in short: as §2
Streptococcus suis [14] = experiment: Antibacterial activity against Streptococcus suis BB1009 isolate after 24 hrs; in short: as §1
Streptococcus suis [15] = experiment: Antibacterial activity against Streptococcus suis BB1002 isolate in presence of 10 ug/ml reserpine after 24 hrs; in short: as §1
Streptococcus suis [16] = experiment: Antibacterial activity against Streptococcus suis BB1009 isolate in presence of 10 ug/ml reserpine after 24 hrs; in short: as §2
Streptococcus suis [17] = experiment: Antibacterial activity against Streptococcus suis BB1006 isolate after 24 hrs; in short: as §1
Streptococcus suis [18] = experiment: Antibacterial activity against Streptococcus suis BB1005 isolate in presence of 10 ug/ml reserpine after 24 hrs; in short: as §1
Streptococcus suis [19] = experiment: Antibacterial activity against Streptococcus suis BB1010 isolate in presence of 10 ug/ml reserpine after 24 hrs; in short: as §2
Streptococcus suis [20] = experiment: Antibacterial activity against Streptococcus suis BB1014 isolate in presence of 10 ug/ml reserpine after 24 hrs; in short: as §2
Streptococcus suis [21] = experiment: Antibacterial activity against Streptococcus suis ATCC 43765 in presence of 10 ug/ml reserpine after 24 hrs; conditions: ATCC 43765, 24 h; in short: as §1
Streptococcus suis [22] = experiment: Antibacterial activity against Streptococcus suis ATCC 43765 after 24 hrs; conditions: ATCC 43765, 24 h; in short: as §1
Streptococcus suis [23] = experiment: Antibacterial activity against Streptococcus suis BB1007 isolate in presence of 10 ug/ml reserpine after 24 hrs; in short: as §1
Streptococcus suis [24] = experiment: Antibacterial activity against Streptococcus suis BB1017 isolate after 24 hrs; in short: as §1
Streptococcus suis [25] = experiment: Antibacterial activity against Streptococcus suis BB1001 isolate in presence of 10 ug/ml reserpine after 24 hrs; in short: as §1
Streptococcus suis [26] = experiment: Antibacterial activity against Streptococcus suis BB1004 isolate in presence of 10 ug/ml reserpine after 24 hrs; in short: as §1
Streptococcus suis [27] = experiment: Antibacterial activity against Streptococcus suis BB1003 isolate in presence of 10 ug/ml reserpine after 24 hrs; in short: as §1
Streptococcus suis [28] = experiment: Antibacterial activity against Streptococcus suis BB1012 isolate after 24 hrs; in short: as §1
Streptococcus suis [29] = experiment: Antibacterial activity against Streptococcus suis BB1015 isolate after 24 hrs; in short: as §1
Streptococcus suis [30] = experiment: Antibacterial activity against Streptococcus suis BB1011 isolate in presence of 10 ug/ml reserpine after 24 hrs; in short: as §2
Streptococcus suis [31] = experiment: Antibacterial activity against Streptococcus suis BB1013 isolate in presence of 10 ug/ml reserpine after 24 hrs; in short: as §2
Streptococcus suis [32] = experiment: Antibacterial activity against Streptococcus suis BB1011 isolate after 24 hrs
Streptococcus suis [33] = experiment: Antibacterial activity against Streptococcus suis BB1001 isolate after 24 hrs; in short: as §1
Streptococcus suis [34] = experiment: Antibacterial activity against Streptococcus suis BB1006 isolate in presence of 10 ug/ml reserpine after 24 hrs; in short: as §1
Streptococcus suis [35] = experiment: Antibacterial activity against Streptococcus suis BB1014 isolate after 24 hrs; in short: as §1
Streptococcus suis [36] = experiment: Antibacterial activity against Streptococcus suis BB1007 isolate after 24 hrs; in short: as §1

| Structure (SMILES) | MIC (Streptococcus suis [1]) [µg/mL] | MIC (Streptococcus suis [2]) [µg/mL] | MIC (Streptococcus suis [3]) [µg/mL] | MIC (Streptococcus suis [4]) [µg/mL] | MIC (Streptococcus suis [5]) [µg/mL] | MIC (Streptococcus suis [6]) [µg/mL] | MIC (Streptococcus suis [10]) [µg/mL] | MIC (Streptococcus suis [12]) [µg/mL] | MIC (Streptococcus suis [14]) [µg/mL] | MIC (Streptococcus suis [17]) [µg/mL] | MIC (Streptococcus suis [22]) [µg/mL] | MIC (Streptococcus suis [24]) [µg/mL] | MIC (Streptococcus suis [28]) [µg/mL] | MIC (Streptococcus suis [29]) [µg/mL] | MIC (Streptococcus suis [32]) [µg/mL] | MIC (Streptococcus suis [33]) [µg/mL] | MIC (Streptococcus suis [35]) [µg/mL] | MIC (Streptococcus suis [36]) [µg/mL] | further results |
| --- | --- | --- | --- | --- | --- | --- | --- | --- | --- | --- | --- | --- | --- | --- | --- | --- | --- | --- | --- |
| O=C(O)c1cn(C2CC2)c2cc(N3CCNCC3)c(F)cc2c1=O [CIPROFLOXACIN] | 64 (≈ 193 µM) | 0.5 (≈ 1.51 µM) | 32 (≈ 96.6 µM) | 64 (≈ 193 µM) | 0.5 (≈ 1.51 µM) | 32 (≈ 96.6 µM) | 0.5 (≈ 1.51 µM) | 0.5 (≈ 1.51 µM) | 32 (≈ 96.6 µM) | 2 (≈ 6.04 µM) | 0.5 (≈ 1.51 µM) | 64 (≈ 193 µM) | 32 (≈ 96.6 µM) | 32 (≈ 96.6 µM) | 16 (≈ 48.3 µM) | 0.5 (≈ 1.51 µM) | 64 (≈ 193 µM) | – | MIC (Streptococcus suis [7]): 16 µg/mL; MIC (Streptococcus suis [8]): 16 µg/mL; MIC (Streptococcus suis [9]): 32 µg/mL; MIC (Streptococcus suis [11]): 16 µg/mL; MIC (Streptococcus suis [13]): 16 µg/mL; MIC (Streptococcus suis [15]): 0.5 µg/mL; MIC (Streptococcus suis [16]): 16 µg/mL; MIC (Streptococcus suis [18]): 0.5 µg/mL; MIC (Streptococcus suis [19]): 16 µg/mL; MIC (Streptococcus suis [20]): 16 µg/mL; MIC (Streptococcus suis [21]): 0.5 µg/mL; MIC (Streptococcus suis [23]): 4 µg/mL; MIC (Streptococcus suis [25]): 0.5 µg/mL; MIC (Streptococcus suis [26]): 0.5 µg/mL; MIC (Streptococcus suis [27]): 0.5 µg/mL; MIC (Streptococcus suis [30]): 16 µg/mL; MIC (Streptococcus suis [31]): 16 µg/mL; MIC (Streptococcus suis [34]): 1 µg/mL |
| CCN1CCN(c2cc3c(cc2F)c(=O)c(C(=O)O)cn3C2CC2)CC1 [ENROFLOXACIN] | 32 (≈ 89 µM) | 0.5 (≈ 1.39 µM) | 32 (≈ 89 µM) | 8 (≈ 22.3 µM) | 0.5 (≈ 1.39 µM) | 8 (≈ 22.3 µM) | 0.5 (≈ 1.39 µM) | 0.25 (≈ 0.696 µM) | 16 (≈ 44.5 µM) | 1 (≈ 2.78 µM) | 0.5 (≈ 1.39 µM) | 16 (≈ 44.5 µM) | 8 (≈ 22.3 µM) | 16 (≈ 44.5 µM) | 16 (≈ 44.5 µM) | 0.5 (≈ 1.39 µM) | 16 (≈ 44.5 µM) | 4 (≈ 11.1 µM) | – |
| C[C@H]1COc2c(N3CCN(C)CC3)c(F)cc3c(=O)c(C(=O)O)cn1c23.C[C@H]1COc2c(N3CCN(C)CC3)c(F)cc3c(=O)c(C(=O)O)cn1c23.O [LEVOFLOXACIN] | 16 | 1 | 32 | 16 | 0.5 | 32 | 1 | 0.5 | 16 | 1 | 1 | 64 | 16 | 16 | 16 | 1 | 32 | 2 | – |
| CCn1cc(C(=O)O)c(=O)c2ccc(C)nc21 [NALIDIXIC ACID] | > 64 | > 64 | > 64 | > 64 | > 64 | > 64 | > 64 | > 64 | > 64 | > 64 | > 64 | > 64 | > 64 | > 64 | > 64 | > 64 | > 64 | > 64 | – |
| CCn1cc(C(=O)O)c(=O)c2cc(F)c(N3CCNCC3)cc21 [NORFLOXACIN] | > 64 | 2 (≈ 6.26 µM) | > 64 | > 64 | 4 (≈ 12.5 µM) | > 64 | 2 (≈ 6.26 µM) | 4 (≈ 12.5 µM) | 32 (≈ 100 µM) | 32 (≈ 100 µM) | 4 (≈ 12.5 µM) | > 64 | > 64 | > 64 | 32 (≈ 100 µM) | 2 (≈ 6.26 µM) | > 64 | 16 (≈ 50.1 µM) | – |
